Source: ChEMBL document CHEMBL4513216, “Probing the Open Global Health Chemical Diversity Library for Multistage-Active Starting Points for Next-Generation Antimalarials” (ACS Infect Dis, 2020)

Assay: Toxicity liver stage against HepG2, at 10uM
Format: cell-based
Design: test concentration 10 uM, cell line HepG2-A16-CD81EGFP
Details: human, HepG2-A16-CD81EGFP cells; read-out: INHIBITION
Summary of the method: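 Uninfected HepG2-A16-CD81EGFP cells, 3 × 10^3 per well, 1536-well, plated on prespotted compound at 10 μM final, parasite-free screening media added to match infected plates; puromycin 10 μM positive, DMSO 0.5% negative; run in parallel with 48 h PbLuc assay at 37 °C, 5% CO2; viability by CellTiter-Glo luminescence, normalized to controls.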
COc1ccc(-c2nc(C#N)c(N(C)C)o2)cc1OC showed a cytotoxicity at 10 µM of -4.91%.
In the case of CN1C(=O)COc2ccc(C(=O)Cn3cnc4ccccc4c3=O)cc21, the cytotoxicity at 10 µM is reported as -0.894%.
With O=S(=O)(NCC1(O)CCOc2ccccc21)c1ccccc1Br (stereo not given) the cytotoxicity at 10 µM was 8.45%.
Cc1nc([C@@H]2C[C@H]3CN(Cc4scnc4C)C[C@H]3O2)no1 gave a cytotoxicity at 10 µM of -127%.
With CCN1C(=O)C2(CCOCC2)c2cc(NC(=O)c3csnn3)ccc21 the cytotoxicity at 10 µM was 0.223%.
COc1cccc(C(=O)N2CCc3ncnc(C)c3CC2)c1 gave a cytotoxicity at 10 µM of -12.6%.
Cc1ccc(F)cc1C(=O)NCc1ccc(C(=O)O)o1 gave a cytotoxicity at 10 µM of -10.1%.
With CC(C)(C)OC(=O)N1CCCCC(NC(=O)CCc2cccnc2)C1 (stereo not given) the cytotoxicity at 10 µM was 17.5%.
Work on CNC(=O)NC(=O)CN1CCc2c(Br)ccc(F)c2C1 yielded a cytotoxicity at 10 µM of -9.3%.
COC(=O)C1CCN(C(=O)Cn2ccc(-c3ccccc3)n2)CC1 gave a cytotoxicity at 10 µM of -1.22%.
Cn1ccc(N2CCCC(NC(=O)c3ccc(Cl)o3)C2=O)n1 (stereo not given) gave a cytotoxicity at 10 µM of -2.51%.
For O=C(NS(=O)(=O)c1ccc(F)c(F)c1)c1cscn1, the cytotoxicity at 10 µM was -5.64%.
With COc1ccnc(N2CCc3ccc(OC(F)F)cc3C2)n1 the cytotoxicity at 10 µM was -4.32%.
Compound Cc1nc(CN2CCCN(CCCc3ccccc3)CC2)no1 has a cytotoxicity at 10 µM of 11.3%.
For CC(=O)c1cccc(NC(=O)NCCCc2nc(C(C)C)no2)c1, the cytotoxicity at 10 µM was 2.16%.
CCSc1cc(C(=O)NCCC(=O)N(C)C)ccn1 showed a cytotoxicity at 10 µM of -5.41%.
Work on CNC(=O)COc1ccc(-c2ccccc2)nc1 yielded a cytotoxicity at 10 µM of 1.76%.
For CC(=O)N1CCN(CCNS(=O)(=O)c2ccc(F)c(F)c2)CC1, the cytotoxicity at 10 µM was 8.81%.
Compound CC(CCSc1ccccc1)N1CCCN(C(N)=O)CC1 (stereo not given) has a cytotoxicity at 10 µM of -10.7%.
Work on CC(=O)N1CCN(C(=O)C(C)Nc2ccc3ncsc3c2)CC1 (stereo not given) yielded a cytotoxicity at 10 µM of -3.25%.
For CNC(=O)C1CN(Cc2ccc(C#N)cc2F)c2ccccc2O1 (stereo not given), the cytotoxicity at 10 µM was 9.44%.
With Cc1nsc(N2CCCN(c3ccc(C#N)cn3)CC2)n1 the cytotoxicity at 10 µM was -1.32%.
Work on CN(Cc1ccccc1O)C(=O)Nc1cc(F)cc(N2CCCC2)c1 yielded a cytotoxicity at 10 µM of 7.93%.
With COCC(C)(NC(=O)c1cc(Cl)c(-n2cccc2)cc1OC)C(N)=O (stereo not given) the cytotoxicity at 10 µM was -4.15%.
Cc1cnc(CN(Cc2ccccc2)CC(O)c2cccs2)cn1 (stereo not given) gave a cytotoxicity at 10 µM of -15.4%.
With Cc1nc(CCNC(=O)NC2CCN(c3ncccn3)CC2)cs1 the cytotoxicity at 10 µM was -11.8%.
In the case of O=C(CNc1cc(-c2ccccc2)nc2ccnn12)NC1CC1, the cytotoxicity at 10 µM is reported as -10.5%.
Compound CCn1nc(CC(C)C)cc1C(=O)N1CC(N2CCCCC2C)C1 (stereo not given) has a cytotoxicity at 10 µM of -12.4%.
CCn1nccc1C(=O)N1CCCCC1CCc1ccc(O)cc1 (stereo not given) gave a cytotoxicity at 10 µM of 2.62%.
O=C(CCc1cc2n(n1)CCCNC2)N1CCN(C2CCCC2)C(=O)C1 showed a cytotoxicity at 10 µM of 2.68%.
Compound Cc1ccc(CN2CCNC(=O)C2CC(=O)NCc2n[nH]c(C)n2)cc1 (stereo not given) has a cytotoxicity at 10 µM of -3.83%.
In the case of CN1CC2(CCCN(Cc3cccc(CCN)c3)C2)OC1=O (stereo not given), the cytotoxicity at 10 µM is reported as 20%.
In the case of CCn1c(C2CCN(C(=O)c3cc(Cl)no3)CC2)nn(C)c1=O, the cytotoxicity at 10 µM is reported as -10.5%.
Work on COCCN(C)C[C@@H]1CN(c2cc(C)nc3ccccc23)C[C@@H]1CO yielded a cytotoxicity at 10 µM of -1.92%.
Work on COCCC(=O)N1CCC2(CC1)CC(c1ccccc1)CN(C)C2 (stereo not given) yielded a cytotoxicity at 10 µM of -14.4%.
Cc1cnn(CC2CCCN2C(=O)c2ccc(OC(C)C)nc2)c1 (stereo not given) gave a cytotoxicity at 10 µM of -6.13%.
O=C(NCc1ccco1)[C@@]12CCO[C@@H]1CCN(Cc1ccccn1)C2 showed a cytotoxicity at 10 µM of 0.109%.
In the case of COc1ncccc1C(=O)N1C[C@@H]2COC[C@]2(CN(C)C)C1, the cytotoxicity at 10 µM is reported as -143%.
c1cc(CNCc2ccnc(N3CCOCC3)c2)c2c(c1)OCO2 gave a cytotoxicity at 10 µM of 2.75%.
Work on Cc1cccc(CN2CCOCC3(CCN(C4CCOCC4)C3)C2)n1 (stereo not given) yielded a cytotoxicity at 10 µM of -0.124%.
Work on Cc1ccoc1C(=O)N1C[C@@H]2COC[C@]2(COCc2cccnc2)C1 yielded a cytotoxicity at 10 µM of 5.95%.
Compound COCCN1CC[C@@H](OC)[C@@H]1Cc1ccccc1 has a cytotoxicity at 10 µM of 4.9%.
Compound c1cnc(N2CCOCC3(CN(Cc4nccs4)CCO3)C2)nc1 (stereo not given) has a cytotoxicity at 10 µM of 1.5%.
Compound COCCN1C[C@@H]2CC[C@H]1CN(Cc1nc3ccccc3n1C)C2 has a cytotoxicity at 10 µM of -11.2%.
Compound Cc1cc(C)n(CC(=O)N2C[C@H]3CC[C@@H](C2)N(CC2CCC2)C3)c(=O)n1 has a cytotoxicity at 10 µM of 13.3%.
